According to ChEMBL document CHEMBL4024779, “Novel Terminal Bipheny-Based Diapophytoene Desaturases (CrtN) Inhibitors as Anti-MRSA/VISR/LRSA Agents with Reduced hERG Activity” (J Med Chem, 2018):
Positions count from the first letter of the chain named. Calls of active or inactive are those of the source. No cut-off for these calls is given here.

Legend:
Staphylococcus aureus [1] = experiment: In vivo anti-virulence activity against methicillin-resistant Staphylococcus aureus Mu50 infected in BALB/c mouse model assessed as reduction in bacterial load in heart at 0.1 mg bid for 3.5 days administered intraperitoneally 6 hrs post infection by serial dilution method; format: functional; design: scale not given: the % may be the effect or the level left
Summary of the method: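 Mice were challenged with 1.3 × 10^9 CFU Mu50. Compound was given intraperitoneally, either 24 h before or 6 h after infection. Log10 CFU was counted in kidneys and hearts.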

[2] = Inhibition of CrtN in methicillin-resistant Staphylococcus aureus NRS271 assessed as reduction in staphyloxanthin levels after 48 hrs by spectrophotometric method-based pigment inhibition assay
Staphylococcus aureus [3] = experiment: In vivo anti-virulence activity against Staphylococcus aureus Newman infected in BALB/c mouse model assessed as reduction in bacterial load in heart at 0.4 mg bid for 4.5 days administered intraperitoneally 24 hrs prior to infection by serial dilution method; format: functional, organism-based
Summary of the method: (§1)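 Mice (n=10 per group) got 2.3 × 10^7 CFU S. aureus Newman by retro-orbital injection. Compound was given intraperitoneally b.i.d., either 24 h before infection (4.5 d) or 6 h after infection (3.5 d). Mice were sacrificed after 4.5 d and CFU counted in kidneys and hearts. Groups were compared by two-tailed Mann-Whitney test.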

[4] = target: T1, 4,4'-diapophytoene desaturase (4,4'-diaponeurosporene-forming) (Staphylococcus aureus (strain Mu50 / ATCC 700699), UniProt Q99R76); experiment: Inhibition of CrtN in methicillin-resistant Staphylococcus aureus Mu50 assessed as reduction in staphyloxanthin levels after 48 hrs by spectrophotometric method-based pigment inhibition assay; design: species or system Staphylococcus aureus subsp. aureus Mu50
T1 sequence (Q99R76 whole entry): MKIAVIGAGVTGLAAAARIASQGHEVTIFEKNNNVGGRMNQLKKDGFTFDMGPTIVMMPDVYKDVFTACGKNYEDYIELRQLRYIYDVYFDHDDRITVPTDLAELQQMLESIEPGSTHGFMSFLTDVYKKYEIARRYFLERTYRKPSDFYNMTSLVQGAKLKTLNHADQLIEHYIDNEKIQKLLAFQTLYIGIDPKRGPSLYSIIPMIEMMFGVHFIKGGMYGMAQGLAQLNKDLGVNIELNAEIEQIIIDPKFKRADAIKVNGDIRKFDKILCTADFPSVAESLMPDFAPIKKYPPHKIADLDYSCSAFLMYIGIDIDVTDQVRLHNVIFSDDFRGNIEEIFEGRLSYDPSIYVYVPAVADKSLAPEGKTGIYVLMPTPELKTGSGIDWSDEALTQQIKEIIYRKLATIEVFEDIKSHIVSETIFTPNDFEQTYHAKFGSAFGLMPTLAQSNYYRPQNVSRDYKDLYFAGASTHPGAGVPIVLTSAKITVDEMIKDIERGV

Staphylococcus aureus [5] = experiment: Antibacterial activity against methicillin-resistant Staphylococcus aureus USA400 MW2 assessed as change in bacterial growth at 0.2 mM […]; format: functional
Staphylococcus aureus [6] = experiment: In vivo anti-virulence activity against methicillin-resistant Staphylococcus aureus NRS271 infected in BALB/c mouse model assessed as reduction in bacterial load in heart at 0.1 mg bid for 4.5 days administered intraperitoneally 24 hrs prior to infection by serial dilution method; format: functional; design: scale not given: the % may be the effect or the level left
Summary of the method: (§2)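 Mice (n=10 per group) infected retro-orbitally with S. aureus Mu50 (1.1 × 10^9 or 1.3 × 10^9 CFU) or NRS271 (2.3 × 10^8 CFU). Compound given i.p. b.i.d., either 6 h after infection for 3.5 d or 24 h before infection for 4.5 d. Mice killed after 4.5 d; log10 CFU per organ counted in kidneys and hearts. Two-tailed Mann−Whitney test.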

Staphylococcus aureus [7] = experiment: In vivo anti-virulence activity against methicillin-resistant Staphylococcus aureus NRS271 infected in BALB/c mouse model assessed as reduction in bacterial load in kidneys at 0.4 mg bid for 3.5 days administered intraperitoneally 6 hrs post infection by serial dilution method; format: functional; design: scale not given: the % may be the effect or the level left; summary of the method: as §2
Nannizzia gypsea = experiment: In vitro antifungal activity against Microsporum gypseum after 7 days by serial dilution method; format: functional; conditions: 168 h
Staphylococcus aureus [8] = experiment: In vivo anti-virulence activity against Staphylococcus aureus Newman infected in BALB/c mouse model assessed as reduction in bacterial load in kidneys at 0.4 mg bid for 4.5 days administered intraperitoneally 24 hrs prior to infection by serial dilution method; format: functional, organism-based; summary of the method: as §1
Staphylococcus aureus [9] = experiment: In vivo anti-virulence activity against methicillin-resistant Staphylococcus aureus Mu50 infected in BALB/c mouse model assessed as reduction in bacterial load in heart at 0.4 mg bid for 4.5 days administered intraperitoneally 24 hrs prior to infection by serial dilution method; format: functional; design: scale not given: the % may be the effect or the level left; summary of the method: as §2
[10] = target: T2, 4,4'-diapophytoene desaturase (4,4'-diaponeurosporene-forming) (Staphylococcus aureus (strain MW2), UniProt Q8NUQ6); experiment: Inhibition of CrtN in methicillin-resistant Staphylococcus aureus USA400 MW2 assessed as reduction in staphyloxanthin levels after 48 hrs by spectrophotometric method-based pigment inhibition assay; design: species or system Staphylococcus aureus subsp. aureus MW2
T2 sequence (Q8NUQ6 whole entry): T1 sequence (Q99R76 whole entry) with R500Q

Trichophyton rubrum = experiment: In vitro antifungal activity against Trichophyton rubrum after 7 days by serial dilution method; format: functional; conditions: 168 h
[11] = test system: Trichophyton mentagrophytes; experiment: In vitro antifungal activity against Trichophyton mentagrophytes after 7 days by serial dilution method; format: functional; conditions: 168 h
Staphylococcus aureus [12] = experiment: In vivo anti-virulence activity against methicillin-resistant Staphylococcus aureus Mu50 infected in BALB/c mouse model assessed as reduction in bacterial load in kidneys at 0.1 mg bid for 4.5 days administered intraperitoneally 24 hrs prior to infection by serial dilution method; format: functional; design: scale not given: the % may be the effect or the level left; summary of the method: as §2
[13] = target: T3, 4,4'-diapophytoene desaturase (4,4'-diaponeurosporene-forming) (Staphylococcus aureus (strain Newman), UniProt O07855); experiment: Inhibition of CrtN in Staphylococcus aureus Newman assessed as reduction in staphyloxanthin levels after 48 hrs by spectrophotometric method-based pigment inhibition assay; design: species or system Staphylococcus aureus subsp. aureus str. Newman
T3 sequence (O07855 whole entry): T1 sequence (Q99R76 whole entry)

Staphylococcus aureus [14] = experiment: In vivo anti-virulence activity against Staphylococcus aureus Newman infected in BALB/c mouse model assessed as reduction in bacterial load in kidneys at 0.1 mg bid for 4.5 days administered intraperitoneally 24 hrs prior to infection by serial dilution method; format: functional, organism-based; summary of the method: as §1
Staphylococcus aureus [15] = experiment: In vivo anti-virulence activity against Staphylococcus aureus Newman infected in BALB/c mouse model assessed as reduction in bacterial load in heart at 0.1 mg bid for 4.5 days administered intraperitoneally 24 hrs prior to infection by serial dilution method; format: functional, organism-based; summary of the method: as §1
Liver = experiment: In-vitro intrinsic clearance in human liver microsomes at 2 uM after 60 mins in presence of NADPH by LC-MS/MS method; format: ADME, microsome; conditions: 1 h

SMILES	Activity (Staphylococcus aureus [1])	IC50 [2]	Activity (Staphylococcus aureus [3])	IC50 [4]	Activity (Staphylococcus aureus [5])	Activity (Staphylococcus aureus [6])	Activity (Staphylococcus aureus [7])	MIC80 (Nannizzia gypsea)	Activity (Staphylococcus aureus [8])	Activity (Staphylococcus aureus [9])	IC50 [10]	MIC80 (Trichophyton rubrum)	MIC80 [11]	Activity (Staphylococcus aureus [12])	IC50 [13]	Activity (Staphylococcus aureus [14])	Activity (Staphylococcus aureus [15])	CLH (Liver)
CN(C/C=C/c1ccc(-c2ccccc2)cc1)Cc1coc2ccccc12.Cl	>95%	5.6 nM	Active	0.8 nM	inactive	>95%	>95%	32 µg/mL	Active	>95%	7.9 nM	64 µg/mL	> 64 µg/mL	>95%	2 nM	Active	Active	1230 µL/min/mg
CN(C/C=C/c1ccc(-c2ccccc2)cc1)Cc1cccc2cc[nH]c12.Cl	>95%	10.1 nM	inactive	0.4 nM	inactive	>95%	>95%	> 64 µg/mL	inactive	>95%	8 nM	> 64 µg/mL	> 64 µg/mL	>95%	3.3 nM	inactive	inactive	20 µL/min/mg
